Measured values from PubChem BioAssay.
Activity calls are given as the source filed them. Rule as the data show it, unless noted: active = inhibition above about 30%; inactive = the rest.

Key:
[1] = HUVEC growth inhibition – cell-based, human, primary screen (AID 575;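 active = viability at or below 30% in both replicate assays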;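 also: 100% = median of untreated cell wells with 0.1% DMSO on each plate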); conditions: HUVEC proliferation, CellTiter-Glo luminescence, 72 h; at 10 µM; stronger effect = lower value
In short: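 Test system: HUVEC primary cells. Quantity: 1250 endothelial cells in each well. Dosing: single-point 10 µM, DMSO 0.1% final. Incubation: 72 h treatment at 37 °C. Measured by: CTG luminescence. Control set: DMSO cell controls and MePR drug controls. Plate: collagen-coated 384-well format.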

[2] = growth inhibitors of H69AR lung tumor, primary screen, human, duplicate replicates (AID 580;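 active = viability at or under a set limit in both replicates, limit being median viability minus 3 SD, cut at about 48% in these data, passing the limit was not always enough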;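 also: 100% = mean luminescence of untreated wells and 0% = no signal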); conditions: H69AR lung tumor cells viability, ATP luminescence, 72 h; at 10 µM; stronger effect = lower value
[3] = reversal of MRP1-mediated doxorubicin resistance, pilot screen, H69AR cells, doxorubicin co-treatment (AID 601;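 active = viability loss from added drug above about 55%, and viability with drug at most 40%, in both replicates, limit read from the data, passing the limit was not always enough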); conditions: CellTiter-Glo, 72 h, at 10 µM; for differential viability (reversal): stronger effect = higher value
[4] = 384-well plate pilot, post-Golgi transport modulator project, inhibition of yeast transport mutant growth (AID 636; in the data active = inhibition above about 31%); conditions: absorbance 615 nm, about 18 h, stronger effect = higher value
[5] = growth suppression of yeast trafficking mutant, preliminary HTS, modulators of trafficking downstream of Golgi apparatus project, 1536-format plate, OD 615 nm (AID 637); conditions: yeast transport mutant growth, absorbance 615 nm, 18 h; stronger effect = higher value
[6] = H69AR cells + 2 uM doxorubicin, measured here: viability with 2 uM doxorubicin, stronger effect = lower value
[7] = H69AR cells, compound alone cytotoxicity

Structure (SMILES)	viability [1]	viability [2]	differential viability (reversal) ([3]; H69AR cells + 2 uM doxorubicin)	viability [3, 6] [%]	viability [3, 7] [%]	inhibition [4]	inhibition [5]
Cc1ccc(NC(=O)c2ccccc2F)nc1	68.1% (inactive)	90.9% (inactive)	-6.37% (inactive)	97.2	90.9	-4.93% (inactive)	1.11% (inactive)
COc1ccc(CN(C(=O)CSc2nnc(-c3ccccc3F)o2)c2ccc(F)cc2)cc1	101% (inactive)	101% (inactive)	2.2% (inactive)	98.8	101	-5.2% (inactive)	2.7% (inactive)
Cc1nc(NCc2ccccn2)c2ccccc2n1	71% (inactive)	104% (inactive)	16.4% (inactive)	87.9	104	2.08% (inactive)	2.7% (inactive)
CN1CCCc2cc(C#N)c(=O)[nH]c21	99.7% (inactive)	107% (inactive)	8.18% (inactive)	99.3	107	-5.71% (inactive)	-2.38% (inactive)
COc1ccc(NC(=O)COc2ccccc2)c(OC)c1	111% (inactive)	104% (inactive)	23.1% (inactive)	81	104	-5.6% (inactive)	0.16% (inactive)
CCOC(=O)c1c(NC(=O)c2ccoc2C)sc2c1CCC2	93.3% (inactive)	78.9% (inactive)	-9.7% (inactive)	88.6	78.9	-3.82% (inactive)	0.95% (inactive)
CSC1=C(C#N)C(c2ccc(C)cc2)C2=C(CCCC2=O)N1 (stereo not given)	91.3% (inactive)	77.6% (inactive)	10.1% (inactive)	67.5	77.6	-2.99% (inactive)	-0.95% (inactive)
COc1cccc(C(=O)CSc2nnc(COc3cccc4cccnc34)o2)c1	90.3% (inactive)	81% (inactive)	-2.74% (inactive)	83.7	81	4.87% (inactive)	-7.94% (inactive)
Cc1ccc(-c2nn3c(C)nnc3s2)cc1N	83.5% (inactive)	94.7% (inactive)	16.5% (inactive)	78.2	94.7	-7.47% (inactive)	3.33% (inactive)
CN(C)c1oc(-c2ccccc2Cl)nc1C#N	56.5% (inactive)	94.9% (inactive)	16.8% (inactive)	78.1	94.9	-3.33% (inactive)	3.97% (inactive)
CC(=O)c1c(C)[nH]c(C(=O)NC2=NCCS2)c1C	80.9% (inactive)	99.8% (inactive)	23.3% (inactive)	76.5	99.8	-3.51% (inactive)	-5.4% (inactive)
COc1ccc(Cl)cc1-c1n[nH]c(=S)o1	86.9% (inactive)	95.5% (inactive)	13.7% (inactive)	81.8	95.5	-6.4% (inactive)	-1.27% (inactive)
CC(=O)NC(Cc1ccc(C)cc1)C(=O)NC1CCN(C(=O)c2cnccn2)CC1 (stereo not given)	110% (inactive)	93.3% (inactive)	2.21% (inactive)	91.1	93.3	-2.93% (inactive)	2.22% (inactive)
S=c1[nH]nc(COc2ccccc2)n1C1CCCCC1	89.5% (inactive)	81.6% (inactive)	22.4% (inactive)	59.2	81.6	-0.39% (inactive)	6.35% (inactive)
CN(c1ccccc1C(=O)N1CCN(c2cccc(Cl)c2)CC1)S(C)(=O)=O	108% (inactive)	93.8% (inactive)	-0.775% (inactive)	94.5	93.8	-6.53% (inactive)	1.43% (inactive)
O=C1c2ccccc2NC(c2ccco2)N1O (stereo not given)	97.2% (inactive)	96.5% (inactive)	9.15% (inactive)	87.3	96.5	-3.38% (inactive)	0.32% (inactive)
CCc1c(C(=O)NCCc2ccc(OC)c(OC)c2)[nH]c(C)c1C(C)=O	98.6% (inactive)	87% (inactive)	4.88% (inactive)	82.1	87	-5.2% (inactive)	3.97% (inactive)
Cc1c(O)c(CN2CCCC(C)C2)cc2c3c(c(=O)oc12)CCC3 (stereo not given)	93.3% (inactive)	83.1% (inactive)	-2.96% (inactive)	86.1	83.1	-6.97% (inactive)	-2.38% (inactive)
CSc1ccccc1NS(=O)(=O)c1ccccc1	101% (inactive)	102% (inactive)	10.8% (inactive)	90.8	102	-4.61% (inactive)	0% (inactive)
CCOCCCNC(=O)C1CCCN(S(=O)(=O)CC)C1 (stereo not given)	115% (inactive)	94.5% (inactive)	-3.11% (inactive)	97.6	94.5	-6.53% (inactive)	2.06% (inactive)
